Calls of active or inactive are those of the source. The rule behind the calls is not given here.
What was measured:
[1] = target: Beta-3 adrenergic receptor (Homo sapiens) (UniProt P13945); test: Effect on BRL-37344-induced human beta-3-adrenergic receptor activation expressed in HEK293 cells assessed as cAMP release at 5 uM; type: functional, cell-based
Summary of the method: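 HEK293 cells carried an EPAC-based cAMP BRET reporter. The agonist for β1 (exogenous) was 1 nM dobutamine, for β2 (endogenous) 100 nM terbutaline, and for β3 (exogenous) 10 nM BRL37344. Each agonist was given alone or with 5 μM compound. Live-cell cAMP was read as triplicate means, representative of 3 experiments.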

[2] = Clearance in CD1 mouse at 20 mg/kg, iv administered as bolus dose; type: ADME, organism-based; set-up: dose 20 mg/kg, route intravenous; conditions: in vivo
Summary of the method: (§1)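 Groups of three were bled terminally by cardiac puncture at set times. Plasma was acetonitrile-precipitated with internal standard and quantified by electrospray LC/MS/MS against a plasma standard curve (10-1000 ng/ml). Noncompartmental analysis was used.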

Escherichia coli [3] = test: Inhibition of [3H]norepinephrine binding to Escherichia coli Qsec at 5 pM by liposome-based scintillation counting assay
Summary of the method: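 Liposomes reconstituted with QseC were loaded with tritiated norepinephrine (5 μM) by freeze-thaw in liquid N2 and held 10 min at room temperature, so unbound signal could diffuse out. They were pelleted at 12,000g for 5 min and counted for tritium. Counts were normalized to liposomes loaded with 5 μM tyrosine. Compound was tested at 5 pM and 5 fM.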

Escherichia coli [4] = test: Inhibition of epinephrine-induced Escherichia coli Qsec autophosphorylation at 5 pM by liposome-based SDS-PAGE
Escherichia coli [5] = test: Inhibition of epinephrine-induced EspA protein secretion in Escherichia coli 8624 at 5 nM by Western blot; type: functional, organism-based
Summary of the method: (§2)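 Secreted proteins in cell-free supernatant were TCA-precipitated and immunoblotted with rabbit polyclonal anti-EspA and anti-EspB, with ECL detection.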

Escherichia coli [6] = test: Inhibition of epinephrine-induced EspB protein secretion in Escherichia coli 8624 at 5 pM by Western blot; type: functional, organism-based; summary of the method: as §2
Escherichia coli [7] = test: Antibacterial activity against Escherichia coli infected in New Zealand white rabbit assessed as inhibition of bacterial colonization in ileum at 20 mg/kg administered 24 hrs post-bacterial challenge; type: functional, organism-based; set-up: dose 20 mg/kg
Escherichia coli [8] = test: Antibacterial activity against Escherichia coli infected in New Zealand white rabbit assessed as inhibition of bacterial colonization in cecum at 20 mg/kg pretreated before 3 hrs of bacterial challenge; type: functional, organism-based; set-up: dose 20 mg/kg; conditions: Caecum
Escherichia coli [9] = test: Antibacterial activity against Escherichia coli infected in New Zealand white rabbit assessed as inhibition of bacterial colonization in cecum at 20 mg/kg administered 24 hrs post-bacterial challenge; type: functional, organism-based; set-up: dose 20 mg/kg; conditions: Caecum
Salmonella typhimurium = test: Bacteriostatic activity against Salmonella Typhimurium SL1344 at 1 uM in presence of epinephrine; type: functional, organism-based; conditions: Salmonella enterica subsp. enterica serovar Typhimurium str. SL1344
[10] = test system: Francisella tularensis subsp. tularensis SCHU S4; test: Antibacterial activity against Francisella tularensis SCHU S4 infected in mouse J774 cells assessed as reduction in bacterial CFU at 5 nM relative to control; type: functional
[11] = Cmax in CD1 mouse at 20 mg/kg, po; type: ADME, organism-based; set-up: dose 20 mg/kg, route oral; conditions: in vivo
Summary of the method: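 Terminal cardiac bleeds were taken in groups of three at set times. Plasma was acetonitrile-precipitated with internal standard and analysed by LC/MS/MS against a spiked-plasma standard curve. Parameters came from noncompartmental analysis.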

[12] = Oral bioavailability in CD1 mouse at 20 mg/kg; type: ADME, organism-based; conditions: in vivo
Summary of the method: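 Female CD-1 mice received 20 mg/kg either as an i.v. bolus or by oral gavage, in the same DMSO/PEG400/Tween 80/bicarbonate pH 9 vehicle. Plasma levels were measured by LC/MS/MS. Bioavailability = AUCoral/AUCiv × Doseiv/Doseoral, using noncompartmental AUCs.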

[13] = AUC in CD1 mouse at 5 mg/kg, iv administered as bolus dose; type: ADME, organism-based; set-up: dose 5 mg/kg, route intravenous; conditions: plasma; summary of the method: as §1
[14] = test system: Francisella tularensis subsp. tularensis SCHU S4; test: Antibacterial activity against Francisella tularensis SCHU S4 infected C3H HeN mouse assessed as survival at 20 mg/kg, po administered single dose 3 hrs post-bacterial measured after 9 days; type: functional
Mus musculus [15] = test: Toxicity in CD1 mouse assessed as change in lung weight at 20 mg/kg, po administered daily once for 5 days measured 3 days after final dose; type: organism-based; set-up: dose 20 mg/kg, route oral; conditions: in vivo, 72 h
Summary of the method: (§3)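 Female CD-1 mice (~22 g), three per group, given 20 mg/kg by oral gavage once daily for 5 days. Vehicle-only mice served as controls. Animals were weighed and observed daily. Three days after the last dose they were weighed and sacrificed. Blood was taken for chemistry and complete blood counts, and organs were weighed.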

Mus musculus [16] = test: Toxicity in CD1 mouse assessed as change in kidney weight at 20 mg/kg, po administered daily once for 5 days measured 3 days after final dose; type: organism-based; set-up: dose 20 mg/kg, route oral; conditions: in vivo, 72 h; summary of the method: as §3
Mus musculus [17] = test: Toxicity in CD1 mouse assessed as change in liver weight at 20 mg/kg, po administered daily once for 5 days measured 3 days after final dose; type: organism-based; set-up: dose 20 mg/kg, route oral; conditions: in vivo, 72 h; summary of the method: as §3
Mus musculus [18] = test: Toxicity in CD1 mouse assessed as change in brain weight at 20 mg/kg, po administered daily once for 5 days measured 3 days after final dose; type: organism-based; set-up: dose 20 mg/kg, route oral; conditions: in vivo; summary of the method: as §3
Mus musculus [19] = test: Toxicity in CD1 mouse assessed as change in body weight at 20 mg/kg, po administered daily once for 5 days measured 3 days after final dose; type: organism-based; set-up: dose 20 mg/kg, route oral; conditions: in vivo, 72 h; summary of the method: as §3
Mus musculus [20] = test: Toxicity in CD1 mouse assessed as alkaline phosphatase levels at 20 mg/kg, po administered daily once for 5 days measured 3 days after final dose; type: organism-based; set-up: dose 20 mg/kg, route oral; conditions: in vivo, 72 h
Mus musculus [21] = test: Toxicity in CD1 mouse assessed as glucose levels at 20 mg/kg, po administered daily once for 5 days measured 3 days after final dose; type: organism-based; set-up: dose 20 mg/kg, route oral; conditions: in vivo, 72 h; summary of the method: as §3
Mus musculus [22] = test: Toxicity in CD1 mouse assessed as calcium levels at 20 mg/kg, po administered daily once for 5 days measured 3 days after final dose; type: organism-based; set-up: dose 20 mg/kg, route oral; conditions: in vivo, 72 h; summary of the method: as §3
Mus musculus [23] = test: Toxicity in CD1 mouse assessed as urea nitrogen levels at 20 mg/kg, po administered daily once for 5 days measured 3 days after final dose; type: organism-based; set-up: dose 20 mg/kg, route oral; conditions: in vivo, 72 h; summary of the method: as §3
Mus musculus [24] = test: Toxicity in CD1 mouse assessed as creatinine levels at 20 mg/kg, po administered daily once for 5 days measured 3 days after final dose; type: organism-based; set-up: dose 20 mg/kg, route oral; conditions: in vivo, 72 h; summary of the method: as §3
Mus musculus [25] = test: Toxicity in CD1 mouse assessed as neutrophil counts at 20 mg/kg, po administered daily once for 5 days measured 3 days after final dose; type: organism-based; set-up: dose 20 mg/kg, route oral; conditions: in vivo, 72 h; summary of the method: as §3
Mus musculus [26] = test: Toxicity in CD1 mouse assessed as lymphocyte counts at 20 mg/kg, po administered daily once for 5 days measured 3 days after final dose; type: organism-based; set-up: dose 20 mg/kg, route oral; conditions: in vivo, 72 h; summary of the method: as §3
Mus musculus [27] = test: Toxicity in CD1 mouse assessed as hematocrit content at 20 mg/kg, po administered daily once for 5 days measured 3 days after final dose; type: organism-based; set-up: dose 20 mg/kg, route oral; conditions: in vivo, 72 h; summary of the method: as §3
Mus musculus [28] = test: Toxicity in CD1 mouse assessed as mean platelet volume at 20 mg/kg, po administered daily once for 5 days measured 3 days after final dose; type: organism-based; set-up: dose 20 mg/kg, route oral; conditions: in vivo, 72 h; summary of the method: as §3
Mus musculus [29] = test: Toxicity in C3H HeN mouse at 20 mg/kg, po administered as single dose; type: organism-based; set-up: dose 20 mg/kg, route oral; conditions: in vivo

Sequence of Beta-3 adrenergic receptor (Homo sapiens) (P13945 whole entry, looked up): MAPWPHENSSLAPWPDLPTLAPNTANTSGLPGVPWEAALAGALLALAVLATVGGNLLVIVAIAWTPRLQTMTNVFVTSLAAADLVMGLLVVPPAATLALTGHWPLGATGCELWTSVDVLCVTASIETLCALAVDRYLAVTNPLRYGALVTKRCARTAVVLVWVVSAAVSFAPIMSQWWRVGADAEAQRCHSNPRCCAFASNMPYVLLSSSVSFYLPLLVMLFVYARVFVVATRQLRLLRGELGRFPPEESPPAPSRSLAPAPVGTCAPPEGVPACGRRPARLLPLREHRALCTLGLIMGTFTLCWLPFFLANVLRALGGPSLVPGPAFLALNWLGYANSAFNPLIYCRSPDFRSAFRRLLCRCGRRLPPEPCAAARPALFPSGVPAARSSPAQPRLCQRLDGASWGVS

O=S(=O)(Nc1ccccc1)c1ccc(NC(=S)Nc2ccccc2)cc1
Activity [1]: inactive | clearance [2]: 1.48 mL/min | Activity (Escherichia coli [3]): Active | Activity (Escherichia coli [4]): inactive | Activity (Escherichia coli [5]): Active | Activity (Escherichia coli [6]): Active | Activity (Escherichia coli [7]): inactive | Activity (Escherichia coli [8]): inactive | Activity (Escherichia coli [9]): inactive | Activity (Salmonella typhimurium): inactive | fold change (FC) [10]: 10 | Cmax [11]: 2700 ng/mL | bioavailability [12]: 69.3% | AUC [13]: 1090 ng·h/mL | Activity [14]: 80% | Activity (Mus musculus [15]): Non-toxic | Activity (Mus musculus [16]): Non-toxic | Activity (Mus musculus [17]): Non-toxic | Activity (Mus musculus [18]): Non-toxic | Activity (Mus musculus [19]): Non-toxic | Activity (Mus musculus [20]): 141.3 U/L | Activity (Mus musculus [21]): 287 mg/dL | Activity (Mus musculus [22]): 9.6 mg/dL | Activity (Mus musculus [23]): 19 mg/dL | Activity (Mus musculus [24]): 0.2 mg/dL | Activity (Mus musculus [25]): 9.3% | Activity (Mus musculus [26]): 82% | Activity (Mus musculus [27]): 38.5% | Activity (Mus musculus [28]): 5 fL | Activity (Mus musculus [29]): Non-toxic

Reference: ChEMBL document CHEMBL1152867, “Targeting QseC signaling and virulence for antibiotic development” (Science, 2008)
